Ki, Ratio Ki and Intrinsic activity data for twelve compounds are collected here from ChEMBL document CHEMBL1146258, “N6-Cycloalkyl-2-substituted adenosine derivatives as selective, high affinity adenosine A1 receptor agonists” (Bioorg Med Chem Lett, 2007).

Test [1] addresses T1, Adenosine receptor A2b (Homo sapiens, UniProt P29275).
T1 sequence (P29275 whole entry): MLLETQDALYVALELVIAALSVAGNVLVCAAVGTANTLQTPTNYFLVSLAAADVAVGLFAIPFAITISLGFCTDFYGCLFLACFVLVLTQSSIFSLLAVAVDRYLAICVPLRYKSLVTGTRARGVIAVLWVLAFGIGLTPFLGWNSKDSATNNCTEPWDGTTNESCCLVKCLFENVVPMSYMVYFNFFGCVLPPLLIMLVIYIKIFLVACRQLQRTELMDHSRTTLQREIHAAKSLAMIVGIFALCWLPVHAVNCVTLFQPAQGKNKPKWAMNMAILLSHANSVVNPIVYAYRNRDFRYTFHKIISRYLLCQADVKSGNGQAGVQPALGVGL
As to the kind of experiment: Displacement of [3H]ZM241385 from adenosine A2B receptor expressed in HEK cells. Type of test: cell-based, HEK293. An outline of the steps:
(§1)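 HEK cells expressing A2A or A2B receptor, [³H]-ZM241385 radioligand, run without GTP; Ki for the high-affinity (coupled) state. 95% confidence limits generally 15% of mean.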
(In general: Displacement assays read how much labelled ligand stays bound in the presence of the test substance.)

The target of test [2] is Adenosine receptor A2a (Homo sapiens, UniProt P29274). As to the kind of experiment: Displacement of [3H]ZM-241385 from A2A adenosine A2A receptor expressed in HEK cells. Type of test: cell-based, HEK293. An outline of the steps:
as §1

Test [3] addresses T2, Adenosine receptor A3 (Homo sapiens, UniProt P0DMS8).
T2 sequence (P0DMS8 whole entry): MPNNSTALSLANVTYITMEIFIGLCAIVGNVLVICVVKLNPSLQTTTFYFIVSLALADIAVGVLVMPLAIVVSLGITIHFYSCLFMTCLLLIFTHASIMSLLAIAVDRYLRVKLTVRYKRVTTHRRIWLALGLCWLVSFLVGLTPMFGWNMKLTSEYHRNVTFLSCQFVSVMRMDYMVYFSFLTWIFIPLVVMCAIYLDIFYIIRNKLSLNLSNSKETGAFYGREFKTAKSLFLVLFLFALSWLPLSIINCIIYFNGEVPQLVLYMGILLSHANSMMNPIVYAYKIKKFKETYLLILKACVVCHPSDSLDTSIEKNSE
As to the kind of experiment: Displacement of [125I]ABMECA from adenosine A3 receptor expressed in CHO cells. The format is cell-based.

The target of test [4] is Adenosine receptors; A1 & A3 (Homo sapiens) (UniProt P30542+P0DMS8). As to the kind of experiment: Selectivity for adenosine A1 receptor over adenosine A3 receptor. The format is protein assay. An outline of the steps: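 Ratio of A3 Ki-High (CHO-A3 cells, [¹²⁵I]-AB-MECA, no GTP) to A1 Ki-Low (DDT membranes, [³H]-CPX, with GTPγS).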
Adenosine receptors; A1 & A3 (Homo sapiens), sequence (P30542 whole entry, looked up, one chain of several): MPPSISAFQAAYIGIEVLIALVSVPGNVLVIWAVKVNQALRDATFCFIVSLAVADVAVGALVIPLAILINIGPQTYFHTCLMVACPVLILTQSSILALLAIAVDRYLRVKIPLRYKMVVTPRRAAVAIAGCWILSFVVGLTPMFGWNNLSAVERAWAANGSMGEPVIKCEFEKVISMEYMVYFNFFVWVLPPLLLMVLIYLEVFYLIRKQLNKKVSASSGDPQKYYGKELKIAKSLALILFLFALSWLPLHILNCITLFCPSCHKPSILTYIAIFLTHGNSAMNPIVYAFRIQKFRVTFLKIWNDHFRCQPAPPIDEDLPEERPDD
Test [5] has as its target Adenosine receptors; A1 & A2a (Homo sapiens) (UniProt P30542+P29274). As to the kind of experiment: Selectivity for adenosine A1 receptor over adenosine A2A receptor. The format is protein assay.
The target of test [6] is T3, Adenosine receptor A1 (Rattus norvegicus) (UniProt P25099).
T3 sequence (whole entry): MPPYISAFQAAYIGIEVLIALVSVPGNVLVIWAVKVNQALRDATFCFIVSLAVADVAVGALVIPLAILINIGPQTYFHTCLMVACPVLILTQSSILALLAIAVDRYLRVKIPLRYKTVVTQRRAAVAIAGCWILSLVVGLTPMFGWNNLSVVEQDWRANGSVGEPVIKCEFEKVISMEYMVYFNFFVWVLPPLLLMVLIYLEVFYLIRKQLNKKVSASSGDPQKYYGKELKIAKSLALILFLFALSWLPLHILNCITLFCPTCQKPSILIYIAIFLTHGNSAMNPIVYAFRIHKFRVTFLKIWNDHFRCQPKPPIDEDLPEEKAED
The test can be described thus: Agonist activity at adenosine A1 receptor in rat brain membrane assessed as stimulation of [35S]GTP-gamma-S binding relative to CPA. The format is functional, cell membranes. An outline of the steps:
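Rat brain membranes; agonist-induced [³⁵S]GTPγS binding to G protein measured, with maximal stimulation by the full agonist CPA set as 100% and efficacy expressed relative to it.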

Test [7] deals with Adenosine receptor A1 (Mesocricetus auratus). The test can be described thus: Displacement of [3H]CPX from adenosine A1 receptor in DDT membranes.

As a reminder, the Ki is a dissociation constant, usually derived from enzyme kinetics or from competition with a known ligand.

Adenosine receptor A2a, sequence (P29274 whole entry): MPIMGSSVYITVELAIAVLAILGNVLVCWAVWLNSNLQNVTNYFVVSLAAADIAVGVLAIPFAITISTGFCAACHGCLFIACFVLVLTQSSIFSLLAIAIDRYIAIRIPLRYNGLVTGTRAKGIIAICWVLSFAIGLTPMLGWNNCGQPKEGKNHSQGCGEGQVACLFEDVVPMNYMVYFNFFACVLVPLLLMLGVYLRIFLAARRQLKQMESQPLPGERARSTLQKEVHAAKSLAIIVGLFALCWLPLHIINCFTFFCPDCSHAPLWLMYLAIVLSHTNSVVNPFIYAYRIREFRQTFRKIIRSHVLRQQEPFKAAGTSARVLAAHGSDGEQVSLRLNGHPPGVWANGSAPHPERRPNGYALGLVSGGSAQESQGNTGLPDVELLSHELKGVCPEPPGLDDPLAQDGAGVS

`CCOC(=O)c1cnn(-c2nc(NC3CCCC3)c3ncn([C@@H]4O[C@H](CO)[C@@H](O)[C@H]4O)c3n2)c1`: the Ki in test [1] was more than 6 µM; in test [2], more than 5 µM; in test [3] it was 0.019 µM. In test [4], the Ratio Ki turned out to be 21.

Regarding `CCNC(=O)c1cnn(-c2nc(NC3CCCC3)c3ncn([C@@H]4O[C@H](CO)[C@@H](O)[C@H]4O)c3n2)c1`, the results for the inhibitory constant (Ki) in test [1], in test [2] and in test [3] were more than 6 µM, more than 5 µM and 0.02 µM, respectively. Besides, the Ratio Ki in test [4] turned out to be 20.

Turning to `NC(=O)c1cnn(-c2nc(NC3CCCC3)c3ncn([C@@H]4O[C@H](CO)[C@@H](O)[C@H]4O)c3n2)c1`, the inhibition constant Ki in test [1] was more than 6 µM; in test [2] it was more than 5 µM; in test [3], 0.38 µM. Moreover, the Ratio Ki is more than 600 in test [5] and 633 in test [4].

Consider `O=C(O)c1cnn(-c2nc(NC3CCCC3)c3ncn([C@@H]4O[C@H](CO)[C@@H](O)[C@H]4O)c3n2)c1`, for which the Ki in test [1] was more than 6 µM; in test [2] it was more than 5 µM; in test [3], 4.12 µM. Moreover, the Intrinsic activity in test [6] stood at 100%. The Ratio Ki in test [4] was found to be 468.

In the case of `CCOC(=O)c1cnn(-c2nc(NC3CCCCC3)c3ncn([C@@H]4O[C@H](CO)[C@@H](O)[C@H]4O)c3n2)c1`, the values for the inhibition constant (Ki) in test [1], in test [2] and in test [3] were more than 6 µM, more than 5 µM and 0.03 µM, respectively. The Ratio Ki in test [4] amounted to 1.

`CNC(=O)c1cnn(-c2nc(NC3CCCCC3)c3ncn([C@@H]4O[C@H](CO)[C@@H](O)[C@H]4O)c3n2)c1`: the Ki in test [1] was more than 6 µM; in test [2], more than 5 µM; in test [3], 0.158 µM. The Ratio Ki in test [4] was determined as 19.

Consider `O=C(O)c1cnn(-c2nc(NC34CCC(CC3)C4)c3ncn([C@@H]4O[C@H](CO)[C@@H](O)[C@H]4O)c3n2)c1`, for which the inhibition constant (Ki) in test [1] was more than 6 µM; in test [2], more than 5 µM; in test [3] it was more than 5 µM. The Ratio Ki in test [4] is more than 5000.

Turning to `CNC(=O)c1cnn(-c2nc(NC3CCCC3)c3ncn([C@@H]4O[C@H](CO)[C@@H](O)[C@H]4O)c3n2)c1`, the Ki in test [1] was more than 6 µM; in test [2], more than 5 µM; in test [3], 1.42 µM. The Ratio Ki in test [4] is 710.

For the compound `CCOC(=O)c1cnn(-c2nc(NC34CCC(CC3)C4)c3ncn([C@@H]4O[C@H](CO)[C@@H](O)[C@H]4O)c3n2)c1`, the Ki in test [1] is more than 6 µM; in test [2], more than 5 µM; in test [3] it was 0.25 µM. Further, in test [4], the Ratio Ki is 83.

Turning to `CCNc1nc(-n2cc(-c3ccc(OC)cc3)cn2)nc2c1ncn2[C@@H]1O[C@H](CO)[C@@H](O)[C@H]1O`, the inhibition constant Ki in test [7] stood at 3.7 µM.

Consider `OC[C@H]1O[C@@H](n2cnc3c(NC4CCCC4)nc(-n4cccn4)nc32)[C@H](O)[C@@H]1O`, for which the Ki in test [1] was more than 6 µM; in test [2] it was more than 5 µM; in test [3], 0.105 µM. In addition, the Ratio Ki in test [4] worked out at 3.

As for `OC[C@H]1O[C@@H](n2cnc3c(NC45CCC(CC4)C5)nc(-n4cccn4)nc32)[C@H](O)[C@@H]1O`, the inhibitory constant (Ki) is more than 6 µM in test [1], more than 5 µM in test [2] and 1.27 µM in test [3]. Further, the Ratio Ki in test [4] was 3180.
